Results gathered from unrelated publications.
Protocols differ between the studies behind these lines.
Sample: plasma
Route: oral

| Structure (SMILES) | host | dose | setting | AUC(0-inf) |
| --- | --- | --- | --- | --- |
| Cn1cc(-c2ccc(S(=O)(=O)[C@@H]3C[C@@H](C(=O)NC4(C#N)CC4)N(C(=O)C4(C(F)(F)F)CC4)C3)c(C(F)(F)F)c2)cn1 | human | 30 mg | single dose, fasted, healthy volunteers | 3240 ng·h/mL |
| CC(C)n1cc(C#N)c2cc(-n3cc(C(=O)O)cn3)ccc21 | human | 10 mg | single dose, fasted, healthy volunteers | 1770 ng·h/mL |
| COc1ccc([C@@H]2CN(C(=O)[C@@H](O)CO)C[C@@]2(C)[C@@H](C)O)cc1OC1CN(c2ccc(C)cn2)C1 | human | 40 mg | single dose, healthy volunteers | 9000 ng·h/mL |
| CCc1nc2c(C)cc(N3CCN(CC(=O)N4CC(O)C4)CC3)cn2c1N(C)c1nc(-c2ccc(F)cc2)c(C#N)s1 | human | 600 mg | single dose, fasted, healthy volunteers | 36600 ng·h/mL |
| CC(C)(O)c1ccccc1-c1ccc2[nH]c(/C=C/c3ccc(C(F)(F)F)cc3)nc2c1 | male human | 10 mg | single dose, fasted | 2110 ng·h/mL |
| CO[C@H]1CC[C@H](N2C(=O)CNc3ncc(-c4ccc(C(C)(C)O)nc4)nc32)CC1 | human | 7.5 mg | patients | 353 ng·h/mL |
| C[C@@]1(c2cc(NC(=O)c3ccc(C#N)cn3)ccc2F)C=CSC(N)=N1 | human | 90 mg | single dose | 8950 ng·h/mL |
| CC(C)(Sc1ccncc1-c1ccc(C#N)c2ccccc12)C(=O)O | male human | 20 mg | single dose, fasted, healthy volunteers | 540 ng·h/mL |
